Data: ChEMBL document CHEMBL3588772, “Synthesis, anti-mycobacterial activity and DNA sequence-selectivity of a library of biaryl-motifs containing polyamides” (Bioorg Med Chem, 2015)
≈ marks a conversion by molar mass, not a printed value. Calls of active or inactive are those of the source. No cut-off for these calls is given here.

How the values were obtained:
[1] = Selectivity index, ratio of GIC50 for mouse RAW264.7 cells to MIC for Mycobacterium tuberculosis H37Rv; format: toxicity; details: read-out: Selectivity Index
In short: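 Cytotoxicity was measured in mouse macrophage RAW264.7 cells by resazurin viability readout. GIC50 was interpolated at 50% viability versus untreated control. SI = GIC50 divided by the M. tuberculosis MIC from the agar spot assay.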

[2] = tested on: Mycobacterium tuberculosis; assay: Antimycobacterial activity against Mycobacterium tuberculosis H37Rv after 7 days; format: functional; details: 168 h
In short: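 HT-SPOTi agar growth inhibition in 96-well format. Serially diluted DMSO solutions were mixed into Middlebrook 7H10 agar (kept at 55 °C) with 0.05% glycerol and 10% OADC. Controls were DMSO-only wells and isoniazid. Each well received 2×10³ CFU of culture (pre-grown rolling at 2 rpm or standing, 37 °C). Plates ran 7 days at 37 °C. MIC = lowest concentration with no visible growth.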

[3] = Cytotoxicity against mouse RAW264.7 cells; format: cell-based
In short: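 RAW264.7 mouse macrophages assessed by resazurin viability assay. GIC50 interpolated at 50% viability versus control.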

[4] = Binding affinity to 192 base-pair fragment HexB (unknown origin) at 5 to 10 uM after 30 mins by DNaSeI footprinting assay
In short: (§1)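 Radiolabelled HexB fragment in 10 mM Tris–HCl pH 7.5 with 0.1 mM EDTA, mixed with ligand in 10 mM Tris–HCl pH 7.5 with 10 mM NaCl. Equilibrated 30 min at room temperature, then DNase I in 20 mM NaCl, 2 mM MgCl₂, 2 mM MnCl₂ for 1 min. Heated 100 °C 3 min, resolved on 8% denaturing polyacrylamide gels, phosphorimaged. GA purine markers and no-ligand control lanes included.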

[5] = Binding affinity to 192 base-pair fragment HexB 5-ATTAAT-3 (unknown origin) at 1 to 10 uM after 30 mins by DNaSeI footprinting assay; in short: as §1
unidentified [6] = assay: Binding affinity to 192 base-pair fragment HexB 5-AATATT-3 (unknown origin) at 1 to 10 uM after 30 mins by DNaSeI footprinting assay; in short: as §1
unidentified [7] = assay: Binding affinity to 192 base-pair fragment HexB 5-ACATAT-3 (unknown origin) at 1 to 10 uM after 30 mins by DNaSeI footprinting assay; in short: as §1
[8] = Binding affinity to 5'-ACVHA-3' (V= A or G or C; H= C or T or A) (unknown origin) at 2 uM after 45 mins by ethidium bromide assay
In short: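 Hairpin oligonucleotides from a 512-member five-bp library at 1 µM base pairs final with 4.4 µM ethidium bromide in 0.1 M Tris–HCl, 0.1 M NaCl, pH 8. Fluorescence read after 15 min at room temperature (ex 545, em 595 nm). Ligand added at 2 µM final (DMSO), read again after 45 min. Triplicates; % fluorescence reduction relative to no-drug and no-DNA controls.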

[9] = Binding affinity to 192 base-pair fragment HexB (unknown origin) at 1 to 10 uM after 30 mins by DNaSeI footprinting assay; in short: as §1
unidentified [10] = assay: Binding affinity to 192 base-pair fragment HexB 5-TAATTA-3 (unknown origin) at 5 to 10 uM after 30 mins by DNaSeI footprinting assay; in short: as §1
[11] = Binding affinity to 192 base-pair fragment HexB 5-TTATAA-3 (unknown origin) at 5 to 10 uM after 30 mins by DNaSeI footprinting assay; in short: as §1
[12] = Binding affinity to 192 base-pair fragment HexB 5-CAATTG-3 (unknown origin) at 5 to 10 uM after 30 mins by DNaSeI footprinting assay; in short: as §1

| SMILES | selectivity ratio [1] | MIC [2] [µg/mL] | GI50 [3] [µg/mL] | Activity [4] | Activity [5] | Activity (unidentified [6]) | Activity (unidentified [7]) | Activity [8] | Activity [9] | Activity (unidentified [10]) | Activity [11] | Activity [12] |
| --- | --- | --- | --- | --- | --- | --- | --- | --- | --- | --- | --- | --- |
| CC(=O)Nc1ccc(-c2ccc(C(=O)Nc3cc(C(=O)Nc4cc(C(=O)NCCCN(C)C)n(C)c4)n(C)c3)o2)cc1 | 2 | 125 (≈ 218 µM) | 250 (≈ 436 µM) |  |  |  |  |  |  |  |  |  |
| CC(=O)Nc1ccc(-c2cc(C(=O)Nc3cc(C(=O)Nc4cc(C(=O)NCCCN(C)C)n(C)c4)n(C)c3)n(C)c2)cc1 | 4 | 125 (≈ 213 µM) | 500 (≈ 852 µM) |  |  |  |  |  |  |  |  |  |
| Cc1nc(-c2ccsc2)sc1C(=O)Nc1cc(C(=O)Nc2cc(C(=O)NCCCN(C)C)n(C)c2)n(C)c1 | 0.25 | 250 (≈ 451 µM) | 62.5 (≈ 113 µM) |  |  |  |  |  |  |  |  |  |
| CC(=O)Nc1cccc(-c2ccc(C(=O)Nc3cc(C(=O)Nc4cc(C(=O)NCCCN(C)C)n(C)c4)n(C)c3)o2)c1 | 4 | 125 (≈ 218 µM) | 500 (≈ 872 µM) |  |  |  |  |  |  |  |  |  |
| Cc1nc(-c2cnn(C)c2)sc1C(=O)Nc1cc(C(=O)Nc2cc(C(=O)NCCCN(C)C)n(C)c2)n(C)c1 | 8 | 31.2 (≈ 56.6 µM) | 250 (≈ 453 µM) | Active | Active | Active | Active | Active | Active |  |  |  |
| CO[C@H]1/C=C/O[C@@]2(C)Oc3c(C)c(O)c4c(O)c(c(/C=N/N5CCN(C)CC5)c(O)c4c3C2=O)NC(=O)/C(C)=C\C=C\[C@H](C)[C@H](O)[C@@H](C)[C@@H](O)[C@@H](C)[C@H](OC(C)=O)[C@@H]1C [RIFAMPIN] | 14000 | 0.05 (≈ 0.0608 µM) | 700 (≈ 851 µM) |  |  |  |  |  |  |  |  |  |
| Cn1cc(NC(=O)c2cc(NC(=O)c3cc(NC=O)cn3C)cn2C)cc1C(=O)NCCC(=N)N [STALLIMYCIN] | 2 | 31.2 (≈ 64.9 µM) | 62.5 (≈ 130 µM) | Active |  |  |  |  | Active | Active | Active | Active |
| NNC(=O)c1ccncc1 [ISONIAZID] | 60000 | 0.05 (≈ 0.365 µM) | 3000 (≈ 21900 µM) |  |  |  |  |  |  |  |  |  |
| CC(=O)Nc1ccc(-c2csc(C(=O)Nc3cc(C(=O)Nc4cc(C(=O)NCCCN(C)C)n(C)c4)n(C)c3)c2)cc1 | 1 | 62.5 (≈ 106 µM) | 62.5 (≈ 106 µM) |  |  |  |  |  |  |  |  |  |
